Screens: PubChem BioAssay, several laboratories
Hits are enriched below; roughly 0.99% of the tested compounds scored in any of these assays.
GSK3beta inhib – human GSK3beta kinase inhibitors, primary screen, biochemical, cell-free homogeneous, HTS | hit rate 0.038% among 300,000 | GST-GSK3beta kinase, ADP-Glo luminescence, 60 min; active compounds read low | AID 2097, 2009 | activity score (negative = inhibition), % at 10 µM;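 active = more than half of replicate wells score below -50%, meaning over 50% inhibition versus plate controls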;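 note: 0% = median DMSO wells and -100% = median GW8510 positive control wells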
Target sequence (P49841 whole entry, looked up): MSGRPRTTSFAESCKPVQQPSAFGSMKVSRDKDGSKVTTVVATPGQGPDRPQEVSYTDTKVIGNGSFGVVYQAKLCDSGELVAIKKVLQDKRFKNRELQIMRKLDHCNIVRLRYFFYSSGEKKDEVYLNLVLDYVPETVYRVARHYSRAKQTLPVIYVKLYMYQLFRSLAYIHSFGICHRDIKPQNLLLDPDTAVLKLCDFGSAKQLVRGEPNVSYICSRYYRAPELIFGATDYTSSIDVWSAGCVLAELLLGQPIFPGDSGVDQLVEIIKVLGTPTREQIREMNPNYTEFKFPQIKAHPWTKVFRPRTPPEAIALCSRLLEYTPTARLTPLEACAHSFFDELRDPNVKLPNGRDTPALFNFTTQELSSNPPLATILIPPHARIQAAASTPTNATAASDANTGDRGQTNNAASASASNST
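Test system – GST-tagged human GSK3beta kinase, cell-free · Incubation – 60 min enzyme reaction, room temperature · Signal – ADP-Glo luminescence · Also added – peptide substrate and ATP at 25 µM · Controls – DMSO neutral wells and GW8510 at 20 µM as positive · Buffer or medium – Tris/MgCl2 kinase buffer · Measure – Luminescence-derived activity versus plate DMSO and GW8510 wells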
GSK3A inh – blockers of GSK3A enzyme activity – biochemical, luminescence, cell-free homogeneous, HTS, primary screen; inhibition, % at 10 µM; GSK-3 alpha kinase, ADP-Glo luminescence, 60 min; hit rate 0.1% among 320,000; Glycogen synthase kinase-3 alpha (Homo sapiens), P49840;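 active = more than half of replicates show inhibition above 20%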;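 note: GST-tagged GSK-3 alpha with peptide substrate and 25 µM ATP; 0% = DMSO neutral wells and 100% = GW8510 positive control wells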
Dyrk1A ADPGlo – rat Dyrk1A kinase inhibitors, primary screen, biochemical, single point, plate reader; Dual specificity tyrosine-phosphorylation-regulated kinase 1A (Rattus norvegicus), Q63470; ADP-Glo luminescence, NFATc1 peptide; inhibition, % at 12.5 µM; hit rate 0.43% among 310,000; in the data active = inhibition above about 50%;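 note: plate controls were vehicle with enzyme for no effect and no enzyme for full effect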
Arr AP2 block – inhibitors of beta-arrestin/AP2 binding, primary screen, biochemical, GPCR trafficking, flow cytometry. beta-arrestin 1 C-terminal peptide binding to AP2 beta2-adaptin appendage (human). FITC-arrestin peptide / GST-AP2 beads; AP2 beta2 appendage carries R879A mutation. inhibition, % at 10 µM. hit rate 0.31% among 340,000;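 active = inhibition above a set limit, near 3 SD of compounds lacking own fluorescence, cut at about 54% in these data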;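 note: plate controls were DMSO wells for no effect and 5 µM unlabelled arrestin peptide for full effect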
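system = GST-tagged AP2 beta2-adaptin appendage (R879A) on 4 µm glutathione beads | reagent = FITC-labelled arrestin peptide probe, 50 nM final | schedule = compound with beads 12 min RT, then probe 1 h RT | signal = HyperCyt-sampled flow cytometry, FL1 channel, ex 488/em 535 nm | read-out = percent response from loss of bead-bound FITC fluorescence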
Rin1-Abl PPI inh – inhibitors of Rin1-Abl protein binding, primary screen, biochemical, TR-FRET | Tyrosine-protein kinase ABL1 (Homo sapiens) + Ras and Rab interactor 1 (Homo sapiens), … | inhibition, % at 7.35 µM | hit rate 0.4% among 360,000; in the data active = inhibition above about 5%, passing the limit was not always enough
STK33 inh – inhibitors of purified STK33 kinase, primary screen, biochemical, ADP-Glo luminescence, homogeneous, cell-free; inhibition, % at 10 µM; MBP phosphorylation; hit rate 0.073% among 320,000;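 active = inhibition at or above 25%, using the most active replicate where run in duplicate; inactive = inhibition below 25%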
Arr-AP2 CP1 – inhibitors of arrestin peptide binding to AP2, confirmation, biochemical, cherry pick 1, flow cytometry beads. shares compounds with Arr AP2 block. GST-AP2 beads, FITC arrestin peptide binding; GST-fused beta2-adaptin appendage, R879A mutant. inhibition, % at 10 µM. hit rate 2% among 1,300. AID 504908, 2011;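 active = inhibition above a set limit, roughly 3 SD of non-fluorescent compound noise, cut at about 38% in these data; inactive = inhibition at or below that limit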;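 note: loss of bead fluorescence from 50 nM FITC arrestin peptide bound to appendage; 0% = negative control wells and 100% = excess unlabelled arrestin peptide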
GST GSH counter – GST-fluorescein capture on glutathione beads, confirmation, artefact control for arrestin-AP2 inhibitor project, biochemical, cherry pick 1, flow cytometry; shares compounds with Arr AP2 block; GST-fluorescein binding to GSH beads, fluorescence, counter-screen; inhibition, % at 10 µM; hit rate 2% among 1,300;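 active = inhibition above 50%, about 3 SD of the inhibition seen with non-fluorescent compounds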;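 note: fluorescein maleimide labelled GST captured on 4 micron glutathione beads; higher means more loss of bead fluorescence from quenching or blocked binding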
Active calls of the source: *; · = no result shown.

SMILES | GSK3beta inhib | GSK3A inh | Dyrk1A ADPGlo | Arr AP2 block | Rin1-Abl PPI inh | STK33 inh | Arr-AP2 CP1 | GST GSH counter
CCCOc1ccc(C(=O)CCNc2cccc(Cl)c2)cc1 | 1 | -5 | -2 | 57* | 4 | -2 | 5 | -1
CN(C)c1ccc(N=c2sc3ccccc3n2C)cc1 | 0 | 3 | 2 | 63* | 2 | 0 | 6 | 1
CC(=O)C1=C(O)C(=O)N(c2ccc(S(N)(=O)=O)cc2)C1c1ccc([N+](=O)[O-])cc1 (configuration not stated) | 1 | · | 0 | 97* | 0 | 1 | -2 | -7
Cc1ccc2nc3n(c(=O)c2c1)-c1cc2ccccc2cc1C(=O)NC3CC(C)C (configuration not stated) | · | · | · | · | 0 | · | · | ·
FC(F)(F)c1ccc(C2[C@H]3CN(Cc4cccnc4)[C@H](c4ccccc4)C34CC2(c2cccnc2)C4)cc1 (some centres not stated) | -2 | -1 | -13 | -2 | 5 | -1 | · | ·
CC(=O)Nc1ccc2nc(-c3cccnc3)[nH]c2c1 | 3 | -2 | 7 | 8 | 3 | 2 | · | ·
CC12CCC(=O)N1C(C(=O)OCC(=O)Nc1cccc(Br)c1)CS2 (configuration not stated) | -3 | 1 | · | -20 | 1 | -1 | 1 | -4
CC(=O)N(C)c1ccc(NC(=O)c2ccc([N+](=O)[O-])cc2Cl)cc1 | 4 | 2 | -2 | 69* | -1 | -2 | 3 | -4
CCN(CC)S(=O)(=O)c1ccc(/C=C/C(=O)OCC(=O)NCc2cccs2)cc1 | · | 0 | 2 | -12 | 4 | 0 | · | ·
CCc1ccc(N=C2NC(=O)/C(=C/c3cc(OC)c(O)c(OC)c3)S2)cc1 | -2 | -2 | -4 | 6 | -1 | -2 | · | ·
O=c1oc2cc(O)ccc2s1 | -1 | -1 | -1 | 4 | -1 | -2 | · | ·
Cc1ccc(C2=NCCn3nc4cc([N+](=O)[O-])ccc4c32)cc1 | -19 | 12 | 24 | 14 | 2 | -1 | · | ·
COc1ccccc1C(=O)Nc1nnc(S(=O)(=O)N2CCCCC2)s1 | 2 | -3 | -3 | 64* | -5 | -1 | 6 | -18
C#CCOCCOCCOCCNc1nc(N2CCN(C(=O)CCCCCCCCCCNC(=O)[C@H](CCCCN)n3cc(CCCC(=O)O)nn3)CC2)nc(N2CCN(C(=O)CCCCCCCCCCNC(=O)[C@H](CCCN=C(N)N)n3cc(C[C@@H](C)CC)nn3)CC2)n1 | -4 | 15 | 3 | -4 | 6 | 10 | · | ·
Cc1ccccc1C(=O)Nc1c(C(=O)N(CCN(C)C)Cc2ccco2)oc2ccccc12 | -20 | -6 | -2 | 58* | 1 | 0 | -6 | 2
CC(C)(C)c1cc(C(=O)Nc2cccnc2)cc(C(=O)Nc2cccnc2)c1 | 0 | -1 | 1 | 61* | 2 | 2 | 4 | 0
CN(Cc1cccc(F)c1)C(=O)c1cc(S(=O)(=O)N2CCOCC2)ccc1N1CCCC1 | · | 13 | -1 | -2 | 3 | 0 | -4 | -4
NC(=O)C[n+]1cccc(C(=O)Nc2ccccc2)c1 | 0 | -2 | · | 66* | -1 | -2 | -19 | -6
O=c1c(OC2OC(CO)C(O)C(O)C2OC2OC(CO)C(O)C(O)C2OC2OC(CO)C(O)C(O)C2O)c(-c2ccc(O)c(O)c2)oc2cc(O)cc(O)c12 (configuration not stated) | · | 1 | 26 | 5 | 3 | 0 | · | ·
CCNC(=O)NC(=O)COC(=O)C1CSC2(C)CCC(=O)N12 (configuration not stated) | 10 | -3 | 0 | 2 | 3 | -1 | · | ·
CCN(CC)c1ccc(/C=C2\NC(=O)NC2=O)cc1 | 4 | 2 | 3 | 8 | -5 | -1 | · | ·
COc1cccc(C(=O)Nc2cc3c(cc2N2CCCC2)n(C)c(=O)n3C)c1 | 4 | 3 | -2 | 12 | -1 | 1 | 1 | -11
Cc1ccc2nc3c(c(C(=O)OCC(=O)NC4CCS(=O)(=O)C4)c2c1)CCCC3 (configuration not stated) | 2 | 1 | 16 | 57* | 0 | 3 | 2 | -3
CC12CCC(=O)N1C(C(=O)OCC(=O)Nc1cccc(S(=O)(=O)N3CCCCCC3)c1)CS2 (configuration not stated) | -4 | · | 0 | 3 | -2 | · | · | ·
CC(C)Cn1c(N)c(C(=O)COC(=O)c2ccncc2)c(=O)n(C)c1=O | 0 | 0 | 14 | -6 | 4 | 0 | -7 | -4
SMILES | GSK3beta inhib | GSK3A inh | Dyrk1A ADPGlo | Arr AP2 block | Rin1-Abl PPI inh | STK33 inh | Arr-AP2 CP1 | GST GSH counter
Oc1cccc(-c2nc3ccccc3s2)c1 | -4 | -1 | -1 | -3 | -1 | 4 | · | ·
Cc1c(Cl)cccc1NC(=O)Nc1ccc(C(N)=O)cc1 | -1 | -1 | 1 | 104* | 0 | 0 | 0 | 5
COc1ccc(NC(=O)c2ccco2)cc1NC(=O)c1ccccc1[N+](=O)[O-] | 3 | 2 | 0 | 55* | 2 | 0 | 3 | 3
COc1ccc(S(=O)(=O)N2CCOCC2)cc1NC(=O)c1cc(=O)[nH]c2ccccc12 | · | -1 | · | -2 | 2 | -2 | -15 | -2
COc1ccc(CC(NC(C)=O)C(=O)NC2CCN(c3nc(C)cc(C)c3C#N)CC2)cc1 (configuration not stated) | -3 | 3 | -1 | 55* | 5 | -2 | 0 | -1
O=C(CCN=C1NS(=O)(=O)c2ccccc21)OCc1cccc(Cl)c1 | 9 | -7 | 4 | -7 | 6 | 1 | · | ·
CC1CCN(S(=O)(=O)c2cc(F)ccc2CN2C(=O)c3cccnc3C2=O)CC1 | 0 | -1 | -4 | 0 | -3 | 0 | · | ·
COc1cccc2c1cc1c(=O)n(CC(=O)NCCCc3ccccc3)nc(C)n12 | 1 | -2 | 5 | 2 | 3 | 0 | · | ·
